# ChEMBL document CHEMBL1146380, “Synthesis, antimicrobial activity, and QSAR studies of furan-3-carboxamides” (2007)
# The source made the active and inactive calls. The rule behind the calls is not given here.
# Legend:
# Nakaseomyces glabratus = test: Antimicrobial activity against Candida glabrata […] by broth microdilution method; format: functional
# Method in brief: (§1)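 Yeasts grown on potato dextrose agar. Inoculum was standardized by McFarland turbidity as for bacteria, into RPMI 1640 broth (M27-A2). DMSO-dissolved compound was tested in twofold dilutions from 320 to 1.25 at 35 °C for 24 h, in duplicate. MIC was the lowest concentration completely inhibiting visible growth. Fungicidal concentration was read by subculturing 20 µL from clear wells on Sabouraud dextrose agar at 35 °C.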
# Sporothrix schenckii = test: Antimicrobial activity against Sporothrix schenckii ATCC 1146 by broth microdilution method; format: functional
# Aspergillus terreus = test: Antimicrobial activity against Aspergillus terreus isolate by broth microdilution method; format: functional
# Candida dubliniensis = test: Antimicrobial activity against Candida dubliniensis CBS 7987 by broth microdilution method; format: functional; method in brief: as §1
# [1] = system: Cryptococcus deneoformans; test: Antimicrobial activity against Cryptococcus neoformans var.neoformans serotype D ATCC 28952 by broth microdilution method; format: functional
# Method in brief: (§2)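 Organism grown on potato dextrose agar, with turbidity-standardized inoculum in RPMI 1640 broth (M27-A2). DMSO-dissolved compound was tested in twofold dilutions from 320 to 1.25 at 35 °C, incubated up to 72 h, in duplicate. MIC was the lowest concentration with no visible growth. Cidal concentration was read by subculturing 20 µL from clear wells on Sabouraud dextrose agar, incubated for the same period.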
# Escherichia coli = test: Antimicrobial activity against Escherichia coli ATCC 25922 by broth microdilution method; format: functional
# Method in brief: (§3)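 Bacteria grown overnight on Mueller–Hinton agar. Colonies were suspended in saline to McFarland turbidity (about 10^8 cfu/mL), diluted 1:100 in saline, then 1:20 in Mueller–Hinton broth, giving 5 · 10^4 cfu/mL per well. DMSO-dissolved compound was tested in twofold dilutions from 320 to 1.25 at 35 °C for 24 h. MIC was the lowest concentration with no visible turbidity (M7-A4). Bactericidal concentration was read by subculturing clear wells on Mueller–Hinton agar.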
# Aspergillus niger = test: Antimicrobial activity against Aspergillus niger isolate by broth microdilution method; format: functional
# Aspergillus fumigatus = test: Antimicrobial activity against Aspergillus fumigatus isolate by broth microdilution method; format: functional
# Aspergillus flavus = test: Antimicrobial activity against Aspergillus flavus isolate by broth microdilution method; format: functional
# Rhizopus arrhizus = test: Antimicrobial activity against Rhizopus oryzae isolate by broth microdilution method; format: functional
# [2] = (§4) Antimicrobial activity against Salmonella setubal ATCC 19196 by broth microdilution method; format: functional, Salmonella enterica subsp. enterica serovar Setubal; conditions: Salmonella enterica; method in brief: as §3
# [3] = system: Salmonella enterica subsp. enterica serovar Setubal; test: as §4; format: functional; method in brief: as §3
# Staphylococcus aureus = test: Antimicrobial activity against Staphylococcus aureus ATCC 25923 by broth microdilution method; format: functional; conditions: for MBC: read-out: MFC; method in brief: as §3
# Fusarium solani = test: Antimicrobial activity against Fusarium solani isolate by broth microdilution method; format: functional
# Candida albicans = test: Antimicrobial activity against Candida albicans ATCC 44373 by broth microdilution method; format: functional; method in brief: as §1
# Klebsiella pneumoniae = test: Antimicrobial activity against Klebsiella pneumoniae ATCC 1003 by broth microdilution method; format: functional; conditions: for MBC: read-out: MFC; method in brief: as §3
# Prototheca zopfii = test: Antimicrobial activity against Prototheca zopfii by broth microdilution method; format: functional; method in brief: as §2
# Pseudomonas aeruginosa = test: Antimicrobial activity against Pseudomonas aeruginosa ATCC 27853 by broth microdilution method; format: functional; method in brief: as §3
# Saccharomyces cerevisiae = test: Antimicrobial activity against Saccharomyces cerevisiae ATCC 2601 by broth microdilution method; format: functional; method in brief: as §2
# Scedosporium boydii = test: Antimicrobial activity against Pseudallescheria boydii isolate by broth microdilution method; format: functional
Structure (SMILES),MIC (Sporothrix schenckii),MIC [1],MIC (Escherichia coli),MIC (Aspergillus niger),MIC (Aspergillus fumigatus),MIC (Rhizopus arrhizus),MIC [2],MIC (Staphylococcus aureus),MIC (Fusarium solani),MIC (Klebsiella pneumoniae),MIC (Prototheca zopfii),MIC (Pseudomonas aeruginosa),MIC (Scedosporium boydii),Activity (Aspergillus terreus),Activity (Aspergillus flavus),Activity [3],Activity (Fusarium solani),Activity (Pseudomonas aeruginosa),MFC (Scedosporium boydii),Activity (Escherichia coli),further results
O=C(NCCC1CCN(Cc2ccccc2)CC1)c1ccoc1,20 µg/mL,320 µg/mL,160 µg/mL,320 µg/mL,320 µg/mL,320 µg/mL,320 µg/mL,40 µg/mL,320 µg/mL,160 µg/mL,320 µg/mL,20 µg/mL,40 µg/mL,inactive,inactive,inactive,inactive,inactive,80 µg/mL,,MFC (Nakaseomyces glabratus): 320 µg/mL; MIC (Nakaseomyces glabratus): 320 µg/mL; Activity (Sporothrix schenckii): inactive; MIC (Aspergillus terreus): 320 µg/mL; MFC (Candida dubliniensis): 160 µg/mL; MIC (Candida dubliniensis): 160 µg/mL; Activity [1]: inactive; MBC (Escherichia coli): 320 µg/mL; Activity (Aspergillus niger): inactive; Activity (Aspergillus fumigatus): inactive; MIC (Aspergillus flavus): 320 µg/mL; Activity (Rhizopus arrhizus): inactive; MBC (Staphylococcus aureus): 160 µg/mL; MFC (Candida albicans): 320 µg/mL; MIC (Candida albicans): 160 µg/mL; MBC (Klebsiella pneumoniae): 320 µg/mL; MFC (Prototheca zopfii): 320 µg/mL; MFC (Saccharomyces cerevisiae): 160 µg/mL; MIC (Saccharomyces cerevisiae): 80 µg/mL
NS(=O)(=O)c1ccc(NC(=O)c2ccoc2)cc1,,,,320 µg/mL,,,160 µg/mL,,,20 µg/mL,,,,inactive,,inactive,inactive,inactive,,inactive,Activity (Nakaseomyces glabratus): inactive; Activity (Sporothrix schenckii): inactive; Activity (Candida dubliniensis): inactive; Activity [1]: inactive; MFC (Aspergillus niger): 320 µg/mL; Activity (Aspergillus fumigatus): inactive; MFC (Aspergillus flavus): 320 µg/mL; MIC (Aspergillus flavus): 320 µg/mL; Activity (Rhizopus arrhizus): inactive; Activity (Staphylococcus aureus): inactive; Activity (Candida albicans): inactive; MBC (Klebsiella pneumoniae): 320 µg/mL; Activity (Prototheca zopfii): inactive; Activity (Saccharomyces cerevisiae): inactive; Activity (Scedosporium boydii): inactive
N=C(NC(=O)c1ccoc1)c1ccccc1,320 µg/mL,160 µg/mL,320 µg/mL,320 µg/mL,320 µg/mL,320 µg/mL,320 µg/mL,320 µg/mL,320 µg/mL,320 µg/mL,160 µg/mL,320 µg/mL,160 µg/mL,,inactive,inactive,inactive,inactive,160 µg/mL,inactive,Activity (Nakaseomyces glabratus): inactive; MFC (Sporothrix schenckii): 320 µg/mL; MFC (Aspergillus terreus): 320 µg/mL; MIC (Aspergillus terreus): 320 µg/mL; Activity (Candida dubliniensis): inactive; MFC [1]: 320 µg/mL; Activity (Aspergillus niger): inactive; MFC (Aspergillus fumigatus): 320 µg/mL; MFC (Rhizopus arrhizus): 320 µg/mL; Activity (Staphylococcus aureus): inactive; Activity (Candida albicans): inactive; Activity (Klebsiella pneumoniae): inactive; MFC (Prototheca zopfii): 320 µg/mL; Activity (Saccharomyces cerevisiae): inactive
O=C(Nc1nc[nH]n1)c1ccoc1,160 µg/mL,20 µg/mL,320 µg/mL,320 µg/mL,320 µg/mL,320 µg/mL,320 µg/mL,160 µg/mL,320 µg/mL,320 µg/mL,160 µg/mL,160 µg/mL,320 µg/mL,inactive,inactive,inactive,inactive,,320 µg/mL,inactive,MFC (Nakaseomyces glabratus): 80 µg/mL; MIC (Nakaseomyces glabratus): 80 µg/mL; MFC (Sporothrix schenckii): 320 µg/mL; MFC (Candida dubliniensis): 80 µg/mL; MIC (Candida dubliniensis): 40 µg/mL; MFC [1]: 80 µg/mL; Activity (Aspergillus fumigatus): inactive; Activity (Rhizopus arrhizus): inactive; MBC (Staphylococcus aureus): 160 µg/mL; MFC (Candida albicans): 80 µg/mL; MIC (Candida albicans): 80 µg/mL; MBC (Klebsiella pneumoniae): 320 µg/mL; MFC (Prototheca zopfii): 160 µg/mL; MBC (Pseudomonas aeruginosa): 320 µg/mL; MFC (Saccharomyces cerevisiae): 320 µg/mL; MIC (Saccharomyces cerevisiae): 160 µg/mL
O=C(NCc1cccnc1)c1ccoc1,320 µg/mL,160 µg/mL,320 µg/mL,320 µg/mL,320 µg/mL,320 µg/mL,320 µg/mL,320 µg/mL,320 µg/mL,320 µg/mL,160 µg/mL,320 µg/mL,160 µg/mL,inactive,inactive,inactive,inactive,inactive,160 µg/mL,inactive,Activity (Nakaseomyces glabratus): inactive; MFC (Sporothrix schenckii): 320 µg/mL; MIC (Aspergillus terreus): 320 µg/mL; Activity (Candida dubliniensis): inactive; MIC (Candida dubliniensis): 320 µg/mL; MFC [1]: 320 µg/mL; MFC (Aspergillus niger): 320 µg/mL; MFC (Aspergillus fumigatus): 320 µg/mL; MFC (Rhizopus arrhizus): 320 µg/mL; Activity (Staphylococcus aureus): inactive; Activity (Candida albicans): inactive; Activity (Klebsiella pneumoniae): inactive; MFC (Prototheca zopfii): 160 µg/mL; MFC (Saccharomyces cerevisiae): 320 µg/mL; MIC (Saccharomyces cerevisiae): 320 µg/mL

# The remaining molecules from weak to strong by MIC [2], led by results:
MIC (Sporothrix schenckii),MIC [1],MIC (Escherichia coli),MIC (Aspergillus niger),MIC (Aspergillus fumigatus),MIC (Rhizopus arrhizus),MIC [2],MIC (Staphylococcus aureus),MIC (Fusarium solani),MIC (Klebsiella pneumoniae),MIC (Prototheca zopfii),MIC (Pseudomonas aeruginosa),MIC (Scedosporium boydii),Structure (SMILES),Activity (Aspergillus terreus),Activity (Aspergillus flavus),Activity [3],Activity (Fusarium solani),Activity (Pseudomonas aeruginosa),MFC (Scedosporium boydii),Activity (Escherichia coli),further results
160 µg/mL,320 µg/mL,320 µg/mL,,320 µg/mL,320 µg/mL,320 µg/mL,320 µg/mL,320 µg/mL,320 µg/mL,320 µg/mL,160 µg/mL,160 µg/mL,Cc1ccc(S(=O)(=O)NNC(=O)c2ccoc2)cc1,inactive,inactive,inactive,inactive,,160 µg/mL,inactive,Activity (Nakaseomyces glabratus): inactive; Activity (Sporothrix schenckii): inactive; MIC (Aspergillus terreus): 320 µg/mL; Activity (Candida dubliniensis): inactive; MFC [1]: 320 µg/mL; Activity (Aspergillus niger): inactive; MFC (Aspergillus fumigatus): 320 µg/mL; MIC (Aspergillus flavus): 320 µg/mL; Activity (Rhizopus arrhizus): inactive; Activity (Staphylococcus aureus): inactive; Activity (Candida albicans): inactive; Activity (Klebsiella pneumoniae): inactive; Activity (Prototheca zopfii): inactive; MBC (Pseudomonas aeruginosa): 320 µg/mL; MFC (Saccharomyces cerevisiae): 320 µg/mL; MIC (Saccharomyces cerevisiae): 160 µg/mL
160 µg/mL,320 µg/mL,,320 µg/mL,,320 µg/mL,320 µg/mL,320 µg/mL,,320 µg/mL,320 µg/mL,320 µg/mL,160 µg/mL,CN(C)C(=O)c1ccoc1,inactive,inactive,inactive,inactive,inactive,320 µg/mL,inactive,Activity (Nakaseomyces glabratus): inactive; MFC (Sporothrix schenckii): 320 µg/mL; Activity (Candida dubliniensis): inactive; Activity [1]: inactive; Activity (Aspergillus niger): inactive; Activity (Aspergillus fumigatus): inactive; MFC (Rhizopus arrhizus): 320 µg/mL; Activity (Staphylococcus aureus): inactive; Activity (Candida albicans): inactive; Activity (Klebsiella pneumoniae): inactive; Activity (Prototheca zopfii): inactive; MIC (Saccharomyces cerevisiae): inactive
